Published values pooled from the literature.
Each line is one published result; the experiments were not run side by side.
Organism: Aspergillus niger
Observed: microbial growth

| SMILES | test | system | setting | measurement | value |
| --- | --- | --- | --- | --- | --- |
| Cc1ccc(C)n1-c1ccc(-c2nnc(-c3ccc(O)cc3)[nH]2)cc1 | broth dilution | ATCC6275 |  | MIC | 31.2 µg/mL |
| CSc1ccc(-c2nc3ccc(C)cc3[nH]2)cc1 |  | ATCC16404 |  | MIC | 64 µg/mL |
| Cc1ccc(C)n1-c1ccc(-c2nnc(S)s2)cc1 | broth dilution | ATCC6275 |  | MIC | 125 µg/mL |
| CC1=NN(CNC(=O)c2ccccc2)C(=O)C1=NNn1c(-c2ccccc2)nc2ccccc2c1=O | broth dilution |  |  | MIC | 104 µM |
| Clc1ccccc1C(c1ccccc1)(c1ccccc1)n1ccnc1 | disc diffusion |  | 20000 µg/mL | inhibition zone | 25 mm |
| O=C1NN=C(N=Cc2ccccc2)C1=NNn1c(-c2ccccc2)nc2ccccc2c1=O | broth dilution |  |  | MIC | 57.1 µM |
| Cc1ccc2nc(-c3ccc(Cl)c(Cl)c3)[nH]c2c1 |  | ATCC16404 |  | MIC | 32 µg/mL |
| Clc1ccccc1C(c1ccccc1)(c1ccccc1)n1ccnc1 | disc diffusion |  | 100 µg/mL | inhibition zone | 18 mm |
| CC1=NN(CNC(=O)c2ccccn2)C(=O)C1=NNn1c(-c2ccccc2)nc2ccccc2c1=O | broth dilution |  |  | MIC | 104 µM |
| Cc1ccc2nc(-c3ccco3)n(Cc3ccccc3)c2c1 |  | ATCC16404 |  | MIC | 512 µg/mL |
| O=C(O)c1cn(C2CC2)c2cc(N3CCNCC3)c(F)cc2c1=O | broth dilution |  |  | MIC | 25.5 µM |
| Cc1cc(=O)[nH]n1C(=O)c1ccc(-n2c(C)ccc2C)cc1 | broth dilution | ATCC6275 |  | MIC | 250 µg/mL |
| Oc1ccc(Br)cc1-c1nc2ccccc2[nH]1 |  | ATCC16404 |  | MIC | 512 µg/mL |
| Cc1ccc(C)n1-c1ccc(-c2n[nH]c(=S)[nH]2)cc1 | broth dilution | ATCC6275 |  | MIC | > 500 µg/mL |
| O=C1NN=C(N=Cc2ccc(O)cc2O)C1=NNn1c(-c2ccccc2)nc2ccccc2c1=O | broth dilution |  |  | MIC | 107 µM |
| Cc1ccc(C)n1-c1ccc(-c2nnc(-c3ccc(Br)cc3)[nH]2)cc1 | broth dilution | ATCC6275 |  | MIC | 4 µg/mL |
| Cc1ccc2nc(-c3cc(Br)ccc3O)[nH]c2c1 |  | ATCC16404 |  | MIC | 256 µg/mL |
